Screens (PubChem)
Shown is part of a subset that was picked to be rich in hits.
E coli WT exp – E. coli BW25113 growth inhibition, expanded screen; OD600 absorbance; growth inhibition, % at 100 µM; 0.15% of 98,000 active; AID 710;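 active = growth inhibition above about 50% at one test dose, limit read from the data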;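 also: growth measured after 20 h incubation at 37 °C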
CD11b adhes enh – CD11b/CD18-fibrinogen binding enhancement | P05107+P11215 | K562 CD11b/CD18 adhesion to fibrinogen, ATPlite luminescence | activation, % at 10 µM | 0.07% of 93,000 active | AID 1499;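 active = 10 µM primary screen giving 50% or more activity, confirmed by 40% or more on retest at that dose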
Target sequence (P05107 whole entry, looked up, other chains not shown): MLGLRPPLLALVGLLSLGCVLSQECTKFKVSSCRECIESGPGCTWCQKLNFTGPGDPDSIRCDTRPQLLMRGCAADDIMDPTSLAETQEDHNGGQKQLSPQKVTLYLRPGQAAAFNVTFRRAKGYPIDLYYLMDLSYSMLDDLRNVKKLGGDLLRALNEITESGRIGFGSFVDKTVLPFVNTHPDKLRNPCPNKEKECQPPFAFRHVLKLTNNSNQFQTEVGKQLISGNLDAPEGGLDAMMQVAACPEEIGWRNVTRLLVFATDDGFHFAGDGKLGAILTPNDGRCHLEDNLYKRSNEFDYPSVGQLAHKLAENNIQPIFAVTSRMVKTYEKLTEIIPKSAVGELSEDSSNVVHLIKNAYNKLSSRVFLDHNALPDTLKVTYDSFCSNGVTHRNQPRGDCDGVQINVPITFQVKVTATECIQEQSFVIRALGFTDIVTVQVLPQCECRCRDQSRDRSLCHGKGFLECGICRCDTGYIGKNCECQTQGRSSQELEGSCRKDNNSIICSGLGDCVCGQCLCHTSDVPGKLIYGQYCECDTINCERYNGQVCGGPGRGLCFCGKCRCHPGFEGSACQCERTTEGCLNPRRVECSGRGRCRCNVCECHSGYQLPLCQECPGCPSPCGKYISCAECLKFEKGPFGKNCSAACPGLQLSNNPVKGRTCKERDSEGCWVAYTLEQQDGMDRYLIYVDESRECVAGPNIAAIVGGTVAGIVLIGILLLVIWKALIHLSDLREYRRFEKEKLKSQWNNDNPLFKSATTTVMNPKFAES
Ecoli tolC – growth inhibitors of E. coli BW25113 tolC mutant | OD615 | growth inhibition, % at 10 µM (by protocol) | 2.2% of 65,000 active | AID 573;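 active = growth inhibition at or above a cutoff equal to the mean over every tested compound plus 3 SD, cut at about 60% in these data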;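 also: growth measured after 20 h incubation at 37 °C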
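Doses: one dose of 10 µM final / Material: E. coli BW25113 ΔtolC::kan, tolC deletion mutant strain / Buffer or medium: LB with kanamycin 50 µg/mL / Evaluation: percent growth inhibition / Detection: optical density read at 615 nm / Incubation: 37 °C, 20 h exposure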
CD11b adhes inh – inhibitors of human CD11b/CD18 binding to fibrinogen | P05107+P11215 | K562 CD11b/CD18 adhesion to fibrinogen, ATPlite luminescence; Mn2+ added to activate the integrin | inhibition, % at 10 µM | 0.54% of 93,000 active | AID 1497;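 active = primary inhibition of 50% or more at 10 µM, then 40% or more on retest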
Phagocytosis inh – inhibitors of macrophage phagocytosis; J774A.1 macrophage IgG-bead phagocytosis, imaging; inhibition, % at 5 µM; 0.07% of 110,000 active; AID 1029;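 active = inhibition above the mean of the plate negative controls plus 5 SD, cut at about 13% in these data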;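 also: phagocytic index as fraction of beads internalized from green versus red external bead signal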
Of the large screens only hits and unclear results are named; the others gave an inactive call; [ ] = remark or other dose.

COc1cccc(-c2cc(C(=O)N3C(C)CCCC3C)no2)c1 (centres undefined)	Ecoli tolC 68
Cc1cccc(C)c1NC(=O)CNc1ncnc2sc(C)c(C)c12	none (no result: E coli WT exp, Ecoli tolC)
CCNc1nc(CN2CCCCC2)nc2scc(-c3ccccc3)c12	CD11b adhes inh 78.3 (no result: E coli WT exp, Ecoli tolC)
CCN(CCCNC(=O)c1[nH]c(C)c(C(C)=O)c1C)c1cccc(C)c1	Ecoli tolC 98.5
Cc1[nH]n(-c2ccccc2)c(=O)c1/C=N/c1ccccn1	none (no result: CD11b adhes enh, CD11b adhes inh, Phagocytosis inh)
Clc1ccc(Cn2ncc3c(N4CCCCC4)ncnc32)c(Cl)c1	Ecoli tolC 73.5
Cc1c(CCC(=O)O)c(=O)oc2cc3occ(-c4ccc(F)cc4)c3cc12	Ecoli tolC 100
O=C(Nc1cccc(Cl)c1)N(CCCN1CCOCC1)Cc1ccccc1F	Ecoli tolC 68
Cc1oc2cc3oc(=O)c4c(c3cc2c1C)CCC4	none
CCOC(=O)c1ccc(Oc2nc(NC(C)(C)C)nc(N(C)C)n2)cc1	Ecoli tolC 66
CCCOc1ccc2oc(=O)c3c(c2c1)CCCN3C(=O)CN1CCc2ccccc2C1	Ecoli tolC 77
COc1ccc(-c2cc(C(=O)N3CC4(C)CC3CC(C)(C)C4)no2)cc1 (centres undefined)	Ecoli tolC 65
Cc1cc(NC(=O)C2CCCC2)nc2c1c(=O)oc1ccccc12	none
CC(C)(C)C(=O)Nc1ccc(-c2cn3ccsc3n2)cc1	CD11b adhes inh 61
N#CCSc1nc2c(cc1C#N)CCCCCC2	none
Cn1c(=S)[nH]c2[nH]c(=O)cnc2c1=O	none (no result: E coli WT exp, CD11b adhes enh, Ecoli tolC, CD11b adhes inh)
Cc1nn(-c2ccccc2)c(C)c1/C=N/NC(=O)CSc1nnc(SCc2ccc(Cl)cc2)s1	none (no result: E coli WT exp, CD11b adhes enh, Ecoli tolC, CD11b adhes inh)
CC1CC(C)CN(c2ncnc3c2cnn3Cc2ccc(Cl)cc2)C1 (centres undefined)	Ecoli tolC 80.9
CCOC(=O)COc1ccccc1/C=C\[N+](=O)[O-]	none (no result: E coli WT exp, Ecoli tolC)
CCC(=O)Nc1cc(-c2nn(C)c(=O)c3ccccc23)ccc1N1CCOCC1	none (no result: Ecoli tolC)
COc1ccc([C@H]2[C@H](C(=O)C(C)(C)C)N3N=Cc4ccccc4C3[C@]23N=C(c2ccccc2)OC3=O)cc1OC (some centres undefined)	CD11b adhes enh 90.6 (no result: Ecoli tolC)
N#CCSc1nc2c(c(C3CC=CCC3)c1C#N)CCC2 (centres undefined)	Ecoli tolC 67.3
Cc1ccc(-c2nn(CC(=O)NCCN3CCOCC3)c(=O)c3ccccc23)cc1	none (no result: CD11b adhes enh, CD11b adhes inh)
CCN(Cc1ccccc1)C(=O)CCc1nc(-c2ccc(C)cc2)no1	Ecoli tolC 88.0
O=c1cc(-c2ccccc2)[nH]n1-c1nc2ccccc2[nH]1	E coli WT exp 55 (no result: Ecoli tolC)
CN(C)C(=O)COC(=O)c1ccccc1Nc1ccc(SC(F)F)cc1	none (no result: E coli WT exp, Ecoli tolC)
COCCn1c(SCCCC(=O)c2ccc(Br)cc2)nnc1-c1ccncc1	CD11b adhes inh 69 (no result: Ecoli tolC)
CCOc1ccc(C(=O)C2CCN(CC(=O)Nc3ccccc3N3CCOCC3)CC2)cc1	Ecoli tolC 76.4
CC1=CCC(COC(=O)Nc2ccccc2)CC1 (centres undefined)	Ecoli tolC 97.9 (no result: CD11b adhes enh, CD11b adhes inh, Phagocytosis inh)
CCn1c(SCC(=O)N2CCc3ccccc3C2)nc2sc(C)c(C)c2c1=O	none (no result: E coli WT exp, Ecoli tolC)
COc1ccc(C)cc1N1C(=N)/C(=C2/Nc3ccccc3S2)C(c2ccccc2)C1=O (centres undefined)	none (no result: E coli WT exp, CD11b adhes enh, Ecoli tolC, CD11b adhes inh)
Cc1cc(C)c(O)c(-c2cc(C(=O)NCc3ccccc3)[nH]n2)c1	none (no result: Ecoli tolC)
CCOC(=O)c1cc(-c2ccccc2)sc1NC(=O)C(C)OC(=O)c1cccnc1Cl (centres undefined)	none (no result: E coli WT exp, CD11b adhes enh, Ecoli tolC, CD11b adhes inh)
Cn1nc(-c2ccc(N3CCOCC3)c(NC(=O)COc3ccccc3)c2)c2ccccc2c1=O	Ecoli tolC 64.7 (no result: E coli WT exp, CD11b adhes enh, CD11b adhes inh, Phagocytosis inh)
Cc1ccc(Cn2ccc(NC(=O)c3cc(CC(C)C)on3)n2)cc1	Ecoli tolC 72.0
CCOC(=O)c1cc(NC(=O)Nc2nccs2)c(C)nc1C	none (no result: E coli WT exp, CD11b adhes enh, Ecoli tolC, CD11b adhes inh)
Clc1ccc(Cn2ncc3c(N4CCCCC4)ncnc32)cc1	none
c1coc(CNc2nc3nonc3nc2NCc2ccco2)c1	CD11b adhes inh 62
Cc1cc(C)c(S(=O)(=O)NCc2ccncc2)c(C)c1	CD11b adhes inh 83 (no result: Ecoli tolC)
COC(=O)c1ccc(COC(=O)c2[nH]c(C)c(C(C)=O)c2C)o1	CD11b adhes inh 76
CCCn1c2ccccc2c2nc3ccccc3nc21	Ecoli tolC 69.0
CCCCOc1ccc(C2C(C(=O)c3ccc(C)o3)=C(O)C(=O)N2CC2CCCO2)cc1 (centres undefined)	none (no result: E coli WT exp, CD11b adhes enh, Ecoli tolC, CD11b adhes inh)
Cc1cc(C)cc(OCC(=O)NCc2nc(-c3ccccc3)no2)c1	Phagocytosis inh 23.0
O=C(NC(Nc1ncc(S(=O)(=O)c2ccc([N+](=O)[O-])cc2)s1)(C(F)(F)F)C(F)(F)F)c1ccc(Cl)cc1	CD11b adhes inh 96 (no result: Ecoli tolC)
CC(=O)c1c(C)[nH]c(C(=O)NCc2ccccc2)c1C	none (no result: Ecoli tolC)
Cc1cc(NC(=O)C2CCCCC2)nc2c1c(=O)oc1ccccc12	Ecoli tolC 76 (no result: CD11b adhes enh, CD11b adhes inh, Phagocytosis inh)
CCOC(=O)c1ccc(N2Cc3ccccc3C2)cc1O	CD11b adhes enh 68
O=c1c2cccc3c2c(nn1CN1CCOCC1)-c1ccccc1-3	Ecoli tolC 80
COCCCN1C(=O)c2[nH]nc(-c3ccccc3O)c2C1c1ccc(Cl)cc1 (centres undefined)	Ecoli tolC 64
Oc1ccc(Br)cc1-c1nc2cnccn2c1NC1CCCC1	Ecoli tolC 97.0
Cc1cc(Cl)c(S(=O)(=O)N2CCN(c3ccc(F)cc3)CC2)cc1OCC(=O)NC1CCCCC1	CD11b adhes inh 94.2 (no result: Ecoli tolC)
COc1ccccc1OCCn1c(CO)nc2ccccc21	none
CN1/C(=C\C(=O)c2cccs2)Sc2ccccc21	Ecoli tolC 68.2
CCN(CCCNC(=O)CCc1nc(-c2ccc(C)cc2)no1)c1cccc(C)c1	Ecoli tolC 90.9
Cc1[nH]n(-c2ccccc2)c(=O)c1N=Nc1nccs1	CD11b adhes inh 56 (no result: Ecoli tolC)
CCOC(=O)C1(N(CC)CC)Sc2cc(C)ccc2NC1=O (centres undefined)	Ecoli tolC 72 (no result: CD11b adhes enh, CD11b adhes inh, Phagocytosis inh)
COc1cc(/C=N/NC(=O)CC23CC4CC(CC(C4)C2)C3)cc(Br)c1OCC(=O)N(C)C	none (no result: E coli WT exp, CD11b adhes enh, Ecoli tolC, CD11b adhes inh)
CCOc1ccc(NC(=O)CC(c2ccccc2)c2ccc(F)cc2)cc1 (centres undefined)	none (no result: E coli WT exp, CD11b adhes enh, Ecoli tolC, CD11b adhes inh)
NC(=O)c1oc2ccccc2c1NC(=O)c1nc2ccccc2s1	none
O=C(CSc1ccccc1)NCCSCc1ccccc1	none (no result: E coli WT exp, CD11b adhes enh, Ecoli tolC, CD11b adhes inh)
Cc1ccc(CSCCNS(=O)(=O)c2ccc(C)cc2)cc1	none (no result: E coli WT exp, CD11b adhes enh, Ecoli tolC, CD11b adhes inh)
O=c1n(Cc2ccccc2)c2cc(Cl)cnc2n1Cc1ccccc1	Ecoli tolC 89
O=C(Nc1nccs1)C(NS(=O)(=O)c1ccc(Br)s1)c1ccccc1 (centres undefined)	Ecoli tolC 61
COc1cc(/C=C(/C#N)c2ccc(F)cc2)ccc1OCc1ccc(C(=O)O)o1	Ecoli tolC 100.0
O=C(Nc1ccccc1)OCC1CCCN2CCCCC12 (centres undefined)	none (no result: Phagocytosis inh)
N#CC1=C(N)NC(SCc2ccccc2)=C(C#N)C12CCCCC2	Ecoli tolC 61.7
